Sampled rows, rich in hits. Any-hit rate of the full collection: about 2.8%.
HTRA1 inh – HTRA1 serine protease inhibitors, primary screen, biochemical, fluorescence polarization, HTS. Q92743. AID 504803, 2011. recombinant HTRA1, FP-rhodamine activity-based probe. hit rate 0.5% among 340,000. inhibition, % at 5.96 µM; in the data active = inhibition above about 36%
pPAFAH FP inh – pPAFAH enzyme inhibitors, primary screen, biochemical, fluorescence polarization, human; hit rate 1.5% among 330,000; AID 463082, 2010; Platelet-activating factor acetylhydrolase (Homo sapiens), Q13093; inhibition, % at 3.39 µM; recombinant pPAFAH, FP-rhodamine probe fluorescence polarization;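 active = inhibition above the mean inhibition across the screen plus 3 SD, cut at about 25% in these data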;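 also: inhibitors block binding of the rhodamine activity-based probe so polarization drops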
PAFAH1B3 inh – PAFAH1B3 enzyme inhibitors, primary screen, biochemical, fluorescence polarization, human. recombinant PAFAH1B3, FP-rhodamine probe. inhibition, % at 3.39 µM. hit rate 0.28% among 340,000. AID 492972, 2010;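 active = inhibition above the screen-wide average of all tested compounds plus 3 SD, cut at about 25% in these data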
Target sequence (Q15102 whole entry, looked up): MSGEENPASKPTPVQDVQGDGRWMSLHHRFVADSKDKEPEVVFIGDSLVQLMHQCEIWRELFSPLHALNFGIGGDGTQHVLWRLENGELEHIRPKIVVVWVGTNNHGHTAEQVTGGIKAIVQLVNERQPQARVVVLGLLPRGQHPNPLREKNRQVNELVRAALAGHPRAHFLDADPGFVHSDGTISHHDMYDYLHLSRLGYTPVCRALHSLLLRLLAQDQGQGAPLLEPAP
PAFAH1B2 inh – PAFAH1B2 enzyme inhibitors, primary screen, biochemical, fluorescence polarization, human; Platelet-activating factor acetylhydrolase IB subunit alpha2 (Homo sapiens), P68402; recombinant PAFAH1B2, FP-rhodamine activity probe; inhibition, % at 3.39 µM; hit rate 1.2% among 340,000; AID 492953, 2010;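 active = inhibition above the mean of all tested compounds plus 3 SD, cut at about 24% in these data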
mABHD4 FP – ABHD4 inhibitors, primary screen, biochemical, fluorescence polarization, mouse. inhibition, % at 8.92 µM. purified mABHD4, FP-Rh probe fluorescence polarization. hit rate 0.54% among 370,000;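 active = inhibition exceeding the mean over every tested compound plus 3 SD, cut at about 30% in these data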
Target sequence (Q8VD66 whole entry, looked up): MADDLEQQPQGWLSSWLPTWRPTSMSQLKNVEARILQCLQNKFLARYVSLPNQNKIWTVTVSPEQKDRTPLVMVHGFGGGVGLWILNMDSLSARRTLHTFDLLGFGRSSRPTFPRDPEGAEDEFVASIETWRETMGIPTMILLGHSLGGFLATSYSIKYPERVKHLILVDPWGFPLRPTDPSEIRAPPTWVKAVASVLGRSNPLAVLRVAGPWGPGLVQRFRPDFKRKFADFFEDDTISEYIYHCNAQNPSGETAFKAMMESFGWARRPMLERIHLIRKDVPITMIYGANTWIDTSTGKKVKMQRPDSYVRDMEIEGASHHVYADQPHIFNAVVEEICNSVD
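Assay system: mouse ABHD4 enzyme, wild type / Also added: fluorescent activity-based probe FP-Rh / Doses: single nominal dose of 8.92 µM, 0.89% DMSO final / Timing: 45 min compound pre-incubation plus 60 min probe step, 25 °C / Signal: FP readout, ex 525 nm / em 598 nm / Control set: S159A mutant/DMSO as 100%, compound-well median as 0%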
PAFAH2 FP inh – PAFAH2 enzyme inhibitors, primary screen, biochemical, fluorescence polarization, human. Platelet-activating factor acetylhydrolase 2, cytoplasmic (Homo sapiens), Q99487. recombinant PAFAH2, FP-rhodamine activity probe. AID 492956, 2010. hit rate 0.99% among 340,000. inhibition, % at 3.39 µM;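 active = inhibition above the mean over all tested compounds plus 3 SD, cut at about 30% in these data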;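 also: inhibitors block probe labeling of enzyme so polarization drops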
PAFAH2 confirm – PAFAH2 enzyme inhibitors, confirmation, biochemical, fluorescence polarization, human. AID 493030, 2011. hit rate 65% among 2,300. recombinant PAFAH2, FP-rhodamine activity probe. shares compounds with PAFAH2 FP inh. inhibition, % at 3.39 µM;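 active = mean inhibition over three repeats above a set limit taken from the earlier primary screen, cut at about 30% in these data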;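 also: inhibitor blocks binding of rhodamine activity probe so polarization falls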
Hits are given with their value; . = inactive; / = no result shown.

SMILES	HTRA1 inh	pPAFAH FP inh	PAFAH1B3 inh	PAFAH1B2 inh	mABHD4 FP	PAFAH2 FP inh	PAFAH2 confirm
CCCc1ccc(OCC(=O)Nc2cc(S(=O)(=O)CC)ccc2O)cc1	.	.	.	.	.	33	.
CCC(=O)Nc1c(S(=O)(=O)c2ccccc2)c2nc3ccccc3nc2n1C(C)c1ccccc1 (stereo unspecified)	.	.	.	.	.	.	/
COc1ccc([C@H]2C(C#N)=C([S-])N[C@](C)(O)[C@@H]2[n+]2ccccc2)cc1	/	/	/	/	.	/	/
CC(/C=C1\N=C(SCc2ccccc2Cl)SC1=O)=C\c1ccccc1	.	.	.	.	.	46	45
Cc1[nH]c2ccccc2c1C(c1ccccn1)N1CCCC1 (stereo unspecified)	.	.	.	.	.	.	/
CCOc1ncccc1C(=O)OCC(=O)Nc1cccc(C(C)=O)c1	.	.	.	.	.	61.5	55.4
CCCC#Cc1ccc2c(c1)COc1c3ccccc3nn1-2	.	.	.	.	.	.	/
CCOc1ccc(S(=O)(=O)/N=C(/Nc2ccc(OC)cc2)c2ccccc2)cc1	.	.	.	.	.	52	41
Cc1ccc(NS(=O)(=O)c2cc(C(=O)O)ccc2Cl)c(C)c1	.	.	.	.	.	54	.
COc1ccc(C(=O)O/N=C2\CCS(=O)(=O)c3sccc32)cc1	.	.	.	.	.	89	83
O=[N+]([O-])c1ccc(O)c(C=Nc2ccc3c(c2)OCO3)c1	.	.	.	.	.	.	/
O=C(O)CCCCCNC(=O)c1ccncc1	.	.	.	.	.	.	/
CC(=O)C1=C(O)C(=O)N(c2cc(C(C)(C)C)on2)C1c1ccc(Br)cc1 (stereo unspecified)	.	.	.	.	.	34	.
N/C(CS(=O)(=O)c1ccccc1)=N\OC(=O)c1ccc(F)cc1	.	.	.	.	.	52	40
COC(=O)[C@]12C[C@H](CC(=O)N3CCN(C(=O)c4ccco4)CC3)C(=O)N(CCc3ccc(OC)c(OC)c3)C1=C[C@H](C1CCCC1)O[C@@H]2C	/	/	/	/	.	/	/
CCOC(=O)C1=CN(Cc2ccco2)S(=O)(=O)NC1c1ccc(Br)cc1F (stereo unspecified)	.	.	.	.	.	.	.
COc1ccc2c(c1)CNC2CS(=O)(=O)NCc1ccccc1 (stereo unspecified)	/	/	/	/	.	/	/
CCN(CC)c1nc(C)nc2c1nnn2Cc1ccccc1	/	/	/	/	.	/	/
CC(=O)c1c(C)[nH]c(C(=O)OCC(=O)N2CCc3ccccc32)c1C	.	.	.	.	.	44	.
CCn1cc(C(=O)OCC(=O)NCc2ccccc2Cl)c(=O)c2ccc(C)nc21	.	.	.	.	.	35.3	.
Cc1c(O)ccc(NC(=O)/C=C/c2ccccc2)c1C	.	.	.	.	.	.	/
C=CCNC(=O)c1onc(CSc2ccccc2CC)c1C(=O)O	.	.	.	.	.	48.7	36.4
Cn1c(=O)c2nc(Cl)c(-c3ccccc3)nc2n(C)c1=O	.	.	.	.	.	33.4	38.4
Cc1cnc(C(=O)OCC(=O)Nc2ccc(Cl)cn2)cn1	.	.	.	.	.	.	/
Nc1ccc2c(c1)C(=O)c1ccccc1-2	.	.	.	.	.	.	/
SMILES	HTRA1 inh	pPAFAH FP inh	PAFAH1B3 inh	PAFAH1B2 inh	mABHD4 FP	PAFAH2 FP inh	PAFAH2 confirm
Cc1cccc(NC(=O)COC(=O)c2ccc(C)c(S(=O)(=O)N3CCCCC3)c2)c1	.	.	.	.	.	42.4	37.9
Cc1ccc(S(=O)(=O)/N=C2\C=C(NS(=O)(=O)c3ccccc3)C(=O)c3ccccc32)cc1	.	/	.	.	.	30	.
Cc1ccc(NC(=O)COC(=O)C2CC3C=CC2C3)cc1S(=O)(=O)N1CCCCC1 (stereo unspecified)	.	.	.	.	.	59.9	52.0
COc1ccccc1C(=O)N(Cc1ccccn1)CC1CCCO1 (stereo unspecified)	/	/	/	/	.	/	/
C[C@@H]1CCN(C2CC2)S(=O)(=O)c2c(cccc2N2CC[C@@H](O)C2)O1	/	/	/	/	.	/	/
C[C@H]1[C@@H](OC(=O)NC2CCCCC2)CC[C@@]23CCCN2C(=O)CCC[C@@H]13	/	/	/	/	.	/	/
CCOc1ccc(CNc2ccc(N3CCN(Cc4ccccc4)CC3)cc2)cc1	.	.	.	.	.	.	/
NC(=NC(=O)/C=C/c1ccccc1Br)N(CC#Cc1ccccc1)CC#Cc1ccccc1	/	/	/	/	.	/	/
O=C(CSc1nc2ccccc2n1Cc1ccccc1)NN=C/C=C/c1ccccc1	/	/	/	/	.	/	/
CCn1c2ccccc2c2cc(NC(=O)CSc3nnc(-c4ccccc4)n3Cc3ccco3)ccc21	/	/	/	/	.	/	/
Cc1ccc(C(=O)NCCSc2c(C)[nH]c3ccccc23)cc1[N+](=O)[O-]	.	.	.	.	.	30	.
S=c1[nH]nc(-c2cc(-c3ccccc3)n[nH]2)n1N=Cc1cccc(Oc2ccccc2)c1	/	/	/	/	.	/	/
CCS(=O)(=O)c1ccc(O)c(NC(=O)CCCC(=O)O)c1	.	.	.	.	.	.	/
O=C(COC(=O)c1ccccc1)NCCC1=CCCCC1	.	.	.	.	.	35	31
CC(=O)OCC(=O)Nc1ccc(SC(F)F)cc1	.	.	.	.	.	.	/
Fc1cccc(NC(=S)NNc2ccccc2)c1	.	.	.	.	.	.	/
O=C(COC(=O)c1ccccc1C(=O)N1CCN(c2ccccc2)CC1)Nc1ccccc1	.	.	.	.	.	63	60
CCN(CC)c1ccc(S(=O)(=O)N2CCOCC2)cc1NC(=O)COC(=O)/C=C/c1ccccc1	.	/	.	.	.	57	42
Cc1ccsc1C(=O)OCC(=O)NC1CCS(=O)(=O)C1 (stereo unspecified)	.	.	.	.	.	.	/
COc1cccc(OC)c1C(=O)NC(C)CCc1ccccc1 (stereo unspecified)	.	.	.	.	.	.	/
COc1ccccc1CC(=O)NCCN1C(=O)C2C3C=CC(C3)C2C1=O (stereo unspecified)	/	/	/	/	.	/	/
CC(=O)Nc1ccc(C(=O)OCC(=O)N(C)C2CCCCC2)cc1	.	.	.	.	.	32	.
O=C(COC(=O)c1c(F)cccc1Cl)NC1CCCC1	.	.	.	.	.	37	.
O=C(CSc1nnc(-c2ccccc2)o1)Nc1ccccc1F	.	.	.	.	.	.	/
Cc1nn(C2CCS(=O)(=O)C2)c(Cl)c1/C=C/C(=O)OCC(=O)Nc1ccc2c(c1)OCO2 (stereo unspecified)	.	.	.	.	.	83	80
C#CCOCCOCCOCCNc1nc(N2CCOCC2)nc(N2CCN(C(=O)[C@H](CCC(=O)O)n3cc(C(N)CO)nn3)CC2)n1 (stereo partly specified)	/	/	/	/	.	/	/

Screening results deposited in PubChem by The Scripps Research Institute Molecular Screening Center.
